Source: PubChem (The Scripps Research Institute Molecular Screening Center)
The list is not random: actives were taken first. Their share in the collection is about 2.3%.
GSTO1 inh – blocks human GSTO1 in RBBP9 counter-screen | hit rate 1.1% among 300,000 | AID 1974 | recombinant GSTO1, activity-based probe fluorescence polarization | inhibition, % at 5.96 µM | P78417;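 active = inhibition above the campaign mean inhibition plus 3 SD, cut at about 35% in these data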;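 also: 0% = GSTO1-1 with DMSO and 100% = wells lacking GSTO1-1 enzyme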
PRMT1 inh – PRMT1 (human) inhibition, primary screen; hit rate 1.3% among 370,000; recombinant PRMT1, activity-based probe fluorescence polarization; inhibition, % at 2.79 µM;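 active = inhibition above about 21% made by adding two undisclosed values, limit read from the data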
RBBP9 inh – blocks human serine hydrolase RBBP9; O75884; recombinant RBBP9, FP-Rh probe fluorescence polarization; inhibition, % at 7.94 µM; hit rate 0.2% among 220,000;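 active = inhibition above the campaign mean of all tested compounds plus 3 SD, cut at about 14% in these data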;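 also: plate controls were DMSO wells with RBBP9 for no effect and wells lacking RBBP9 protein for full effect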
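System: RBBP9 protein | Quantity: 2.5 µM RBBP9 dispensing solution, before mixing | Reagent: FP-Rh probe, 375 nM dispensing solution | Timing: Enzyme-compound preincubation 30 min, then probe labeling 45 min, 25 °C | Measured by: Fluorescence polarization | Read-out: % inhibition | Replication: One well per compound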
PME-1 primary – PME-1 (human) inhibition; Q9Y570; recombinant PME-1, FP-Rh probe fluorescence polarization; inhibition, % at 5.9 µM; hit rate 0.53% among 320,000;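 active = inhibition above the campaign mean of all compounds plus 3 SD, cut at about 26% in these data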;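 also: competitive labeling of PME-1 active site by serine hydrolase directed probe; 0% = PME-1 with DMSO and 100% = wells lacking PME-1 enzyme; inhibitors block probe labeling so polarization falls and inhibition rises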
PAD4 FP inh – inhibitors of human PAD4. recombinant PAD4, RCA probe fluorescence polarization. hit rate 0.41% among 330,000. inhibition, % at 6.36 µM. Q9UM07. AID 485272;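 active = percent inhibition above a cutoff equal to the mean of all tested compounds plus 3 SD, cut at about 15% in these data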;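 also: 0% = PAD4 with RCA probe and DMSO and 100% = probe without PAD4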
Target sequence (Q9UM07 whole entry, looked up): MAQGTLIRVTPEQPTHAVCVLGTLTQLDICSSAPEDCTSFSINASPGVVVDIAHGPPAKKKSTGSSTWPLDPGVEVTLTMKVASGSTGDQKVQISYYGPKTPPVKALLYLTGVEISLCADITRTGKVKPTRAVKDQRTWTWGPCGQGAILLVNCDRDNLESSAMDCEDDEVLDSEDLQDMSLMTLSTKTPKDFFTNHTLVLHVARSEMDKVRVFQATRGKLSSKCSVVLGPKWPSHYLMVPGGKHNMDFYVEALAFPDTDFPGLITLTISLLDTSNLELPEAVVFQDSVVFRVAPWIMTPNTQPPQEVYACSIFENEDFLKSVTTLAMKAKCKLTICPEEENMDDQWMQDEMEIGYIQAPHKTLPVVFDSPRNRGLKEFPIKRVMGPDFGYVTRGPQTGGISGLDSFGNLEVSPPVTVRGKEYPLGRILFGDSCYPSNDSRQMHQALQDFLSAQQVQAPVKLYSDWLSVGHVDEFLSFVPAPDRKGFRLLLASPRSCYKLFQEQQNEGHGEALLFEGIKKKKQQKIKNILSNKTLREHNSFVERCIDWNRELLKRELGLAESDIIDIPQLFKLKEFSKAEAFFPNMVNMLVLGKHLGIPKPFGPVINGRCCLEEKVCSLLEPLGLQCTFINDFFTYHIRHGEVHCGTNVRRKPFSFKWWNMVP
Fam108B counter – Fam108B inhibition, counter-screen for RBBP9 inhibitors; recombinant Fam108B, FP-Rh probe fluorescence polarization; inhibition, % at 9.51 µM; hit rate 0.33% among 300,000;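 active = inhibition above the screen mean inhibition plus 3 SD, computed separately per campaign, cut at about 18% in these data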;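 also: inhibitors lower polarization as less probe binds the enzyme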
PRMT1 inh conf – PRMT1 (human) inhibition, FP confirmation | inhibition, % at 2.79 µM | recombinant His-PRMT1, activity-based probe fluorescence polarization | shares compounds with PRMT1 inh | AID 687036 | hit rate 42% among 3,300;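 active = mean inhibition across replicates above the hit cutoff derived for the earlier primary screen, cut at about 22% in these data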
* marks the source's active call; other numbers are inactive results; . = no result given.

SMILES	GSTO1 inh	PRMT1 inh	RBBP9 inh	PME-1 primary	PAD4 FP inh	Fam108B counter	PRMT1 inh conf
O=C(CNC(=O)c1cccs1)OCC(=O)c1ccc([N+](=O)[O-])cc1	3	60*	1	-4	-5	-1	51*
Cc1c(N=C2C=C(Br)C(=O)C(Br)=C2)c(=O)n(-c2ccccc2)n1C	.	61*	7	.	.	.	49*
Cc1oc(-c2ccc3c(c2)OCCO3)cc1C(=O)O	4	42*	-3	-1	1	2	6
COc1ccc(S(=O)(=O)N2CCCCCC2)cc1C(=O)N(C)Cc1ccc(C(C)(C)C)cc1	.	1	.	.	.	.	.
C=Cc1ccc(N=Cc2c(O)ccc3ccccc23)cc1	30	-1	.	2	-14	5	.
CN(c1ncc(C(F)(F)F)cc1Cl)N1C(=O)C2ONC3(C(=O)CC(C)(C)CC3=O)C2C1=O (stereo not drawn)	4	72*	-6	-4	-16	3	-7
CC(C)=C(NC(=O)c1ccccc1)C(=O)Nc1cccc(C(=O)O)c1	-8	-1	1	-1	0	2	.
COc1cccc(Nc2n[nH]c(=S)s2)c1	8	43*	6	4	0	4	36*
Nc1ncnc(Sc2ncccn2)c1[N+](=O)[O-]	.	53*	-3	.	.	.	16
O=[N+]([O-])c1ccccc1C=Nn1c(-c2cc(-c3ccccc3)n[nH]2)n[nH]c1=S	.	42*	.	.	.	.	14
Cc1cc(O)cc(=O)n1-c1cccc(F)c1	.	-3	.	.	.	.	.
O=C(NCc1ccc2c(c1)OCO2)c1nc(S(=O)(=O)Cc2ccccc2F)ncc1Cl	-12	29*	.	-5	-2	-1	22*
O=C(CSc1ncccn1)c1ccccc1Br	-7	57*	-10	-3	-1	7	38*
CC(C)[N+]1=C2C=CC=CC=C2SC12C([N+](=O)[O-])=CC(=[N+]([O-])[O-])C=C2[N+](=O)[O-] (stereo not drawn)	6	37*	10	-1	0	2	14
COCCNC(=O)COc1ccc(Br)cc1Cl	0	.	-10	-4	0	-2	.
O=C(O)c1ccc(-n2c(-c3cc(-c4ccco4)[nH]n3)n[nH]c2=S)cc1	20	49*	6	-6	3	9	13
CC(=O)CSc1nc2c(c(=O)[nH]c(=O)n2C)n1Cc1cccc(Br)c1	4	36*	.	16	1	2	13
Cc1cc2c(nc1C)CCCN2S(=O)(=O)c1ccc(C#N)cc1	.	2	.	.	.	.	.
Cc1c([N+](=O)[O-])c(C(=O)Sc2ccc(Br)cc2)nn1C	-8	50*	-6	-2	3	-1	75*
Cn1cnc([N+](=O)[O-])c1S(=O)(=O)Oc1ccc(Cl)cc1	.	31*	.	.	.	.	23*
C#CCN1[C@@H]2CCN(C2)c2cc(Br)ccc2S1(=O)=O	.	-2	.	.	.	.	.
CN1CCc2nc3ccccc3c(C(=O)OCC(=O)N(CCC#N)c3ccccc3)c2C1	1	12	-5	2	4	1	.
c1ccc(Nc2ccccn2)cc1	4	1	-5	9	-2	3	.
CC(=O)N1C(=O)C2(C(C#N)=C(N)Oc3c2c(C)nn3-c2ccccc2)c2ccccc21 (stereo not drawn)	30	2	4	-5	-1	4	.
CCCN(CCC)CCNC(=O)c1cc2c(=O)n(CC)c3ccccc3c2s1	7	-3	3	1	-2	3	.
SMILES	GSTO1 inh	PRMT1 inh	RBBP9 inh	PME-1 primary	PAD4 FP inh	Fam108B counter	PRMT1 inh conf
S=c1cnc2ccccc2[nH]1	-6	40*	0	0	1	-1	14
O=c1oc2c(-c3cccc(F)c3)cc(O)cc2s1	29	36*	3	8	2	-1	10
COC(=O)C1=C2SC(C)C(=O)N2C(N)=C(C#N)C1c1cc(OC)c(OC)c(OC)c1 (stereo not drawn)	7	31*	0	-3	-3	-2	6
COc1ccc(CCNC(=O)CCSCc2ccccc2F)cc1OC	4	-1	.	3	4	0	.
Oc1ccc(N2CCN(Cc3ccc(OCCCN4CCCCC4)cc3)CC2)cc1	10	28*	3	-4	3	0	1
COc1cccc(=O)c2c(C)n(CC(=O)c3ccccc3)c(C)c12	29	36*	-5	4	-3	-1	8
COc1ccc(CCc2nc(-c3ccc(-n4cccc4)cc3)no2)cc1	4	-2	-5	2	0	0	.
Cc1cccc(C)c1NC(=S)/C(=C(\[O-])c1cccs1)[n+]1ccccc1	1	14	-1	-4	-4	-2	.
CCSc1nnc(N2C(=O)C(O)=C(C(=O)c3ccco3)C2c2cccc(OC)c2)s1 (stereo not drawn)	-9	31*	.	2	-19	-1	17
Cc1ccc(C)c(S(=O)(=O)N2CCN(Cc3cc4c(cc3O)OCO4)CC2)c1	.	45*	.	7	1	.	8
COC(=O)c1ccc(CN2CCC(Oc3cccc(C(=O)N4CCCC4)c3)CC2)cc1	1	-1	.	-1	-6	-7	.
Cc1ccc(NC(=O)CN2C(=O)S/C(=C/c3ccc(-c4cc(C(=O)O)ccc4C)o3)C2=O)cc1C	-4	28*	7	-7	-7	-9	10
CCOC(=O)CSc1nnc(NCC(=O)OC)c(=O)[nH]1	0	56*	-8	-6	-4	2	54*
O=[n+]1c2c(n([O-])c3cc(F)c(N4CCCC4)cc31)CCCC2	8	46*	-5	-8	6	-3	48*
CCOC(=O)C1=C[C@@H](CC)N(S(=O)(=O)c2ccc(C)cc2)[C@H]1c1cccc(Cl)c1	.	0	.	.	.	.	.
COc1ccc(NC(=S)NC(NC(=O)c2ccccc2Cl)C(Cl)(Cl)Cl)c([N+](=O)[O-])c1 (stereo not drawn)	-12	1	-5	1	-3	0	.
CCN(CC)CCCNC(=O)/C=C/C(=O)O	-1	27*	-3	-1	2	-3	-1
N#CCN1CCC(c2cc(-c3ccco3)n[nH]2)CC1	7	57*	-5	-5	6	2	3
CC1CN(C(=O)c2cc3ccccc3cc2O)CC(C)O1 (stereo not drawn)	13	6	.	0	-3	1	.
Cc1ccc(NC(=O)CN(C)C(=O)c2ccccc2Cc2ccccc2)cc1	.	0	.	.	.	.	.
